Assay results taken from ChEMBL document CHEMBL2046322, “Discovery of 1,3-Diaminobenzenes as Selective Inhibitors of Platelet Activation at the PAR1 Receptor” (ACS Med Chem Lett, 2012).
Values after ≈ are worked out from the molar mass of the structure shown.

How the values were obtained:
Plasma [1] = test: Plasma protein binding in human; assay type: ADME, cell-free
[2] = biological target: T1, Proteinase-activated receptor 1 (Homo sapiens) (UniProt P25116); test: Inhibition of SFLLRN-NH2-stimulated PAR1-mediated platelet activation in […] assessed as surface expression of P-selectin at 10 uM after 20 mins by flow cytometry; assay type: cell-based
T1 sequence (whole entry): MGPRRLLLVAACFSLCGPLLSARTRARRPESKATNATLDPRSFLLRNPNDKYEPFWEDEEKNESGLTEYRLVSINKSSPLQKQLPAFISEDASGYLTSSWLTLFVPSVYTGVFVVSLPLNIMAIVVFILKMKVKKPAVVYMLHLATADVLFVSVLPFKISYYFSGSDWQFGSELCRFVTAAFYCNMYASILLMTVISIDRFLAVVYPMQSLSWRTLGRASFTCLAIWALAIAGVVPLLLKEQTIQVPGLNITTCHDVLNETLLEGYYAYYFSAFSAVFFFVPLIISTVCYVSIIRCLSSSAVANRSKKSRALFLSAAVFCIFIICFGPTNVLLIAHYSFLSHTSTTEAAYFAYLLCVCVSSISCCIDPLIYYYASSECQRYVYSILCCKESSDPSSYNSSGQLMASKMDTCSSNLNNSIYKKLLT

Plasma [3] = test: Metabolic stability in human plasma assessed as compound remaining at 5 uM after 5 hrs; assay type: ADME, cell-free
Summary of the method: (§1)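 Compound incubated in human or mouse plasma; stability reported as percent remaining after 5 h.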

Plasma [4] = test: Plasma protein binding in mouse; assay type: ADME, cell-free
[5] = biological target: T2, Proteinase-activated receptor 1 (Homo sapiens, UniProt P25116); test: Inhibition of SFLLRN-NH2-stimulated PAR1-mediated platelet activation in […] assessed as surface expression of P-selectin after 20 mins by flow cytometry; set-up: species or system Plasma
T2 sequence (P25116 whole entry): T1 sequence (whole entry)

Plasma [6] = test: Metabolic stability in mouse plasma assessed as compound remaining at 5 uM after 5 hrs; assay type: ADME, cell-free; summary of the method: as §1
[7] = biological target: T1, Proteinase-activated receptor 1 (Homo sapiens); test: Inhibition of SFLLRN-NH2-stimulated PAR1-mediated platelet activation in platelet-rich human plasma assessed as surface expression of P-selectin at 3 uM after 20 mins by flow cytometry; conditions: Platelets, in the assay text read “gel-filtered human platelets” for “platelet-rich human plasma”
Summary of the method: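 Gel-filtered human platelets (0.5–1 × 10⁸/mL) exposed to antagonist at 3 μM, then challenged with 5 μM SFLLRN for 10 min. Platelets stained with PE-conjugated AC1.2 anti-P-selectin antibody for 20 min at 37 °C, diluted in PBS and measured immediately by flow cytometry.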

[8] = Solubility of the compound in phosphate buffered saline; assay type: physicochemical; conditions: buffer

With `CCCCNc1cccc(NC(=O)c2ccccc2Br)c1` the PPB (Plasma [1]) was 97%, the inhibition [2] was > 99% and the Stability (Plasma [3]) was 99%. It also gave a PPB (Plasma [4]) of 96%, an IC50 [5] of 0.34 µM and a Stability (Plasma [6]) of 97%.
For `CCC(=O)Nc1cccc(NC(=O)c2ccccc2Br)c1`, the inhibition [7] was 95% and the IC50 [5] was 1.68 µM.
In the case of `O=C(Nc1cc(NC(=O)C2CCCC2)ccn1)c1ccccc1Br`, the inhibition [2] is reported as < 1%.
With `CCCC(=O)Nc1cccc(NC(=O)c2ccc(F)cc2Br)c1` the inhibition [2] was > 99% and the IC50 [5] was 0.39 µM.
In the case of `O=C(Nc1ccnc(NC(=O)c2ccccc2Br)c1)c1ccccc1`, the inhibition [2] is reported as 11%.
For `CCCC(=O)Nc1cccc(NC(=O)c2cccc(Cl)c2Cl)c1`, the inhibition [2] was 99% and the IC50 [5] was 3.12 µM.
For `CCCC(=O)Nc1cccc(NC(=O)c2cc(C)ccc2Br)c1`, the inhibition [2] was > 99% and the IC50 [5] was 0.48 µM.
With `CC(=O)N1CCCc2ccc(NC(=O)c3ccccc3Br)cc21` the inhibition [2] was 10%, the Stability (Plasma [3]) was 92% and the PPB (Plasma [4]) was 89%. It also gave a Stability (Plasma [6]) of 71%.
In the case of `CCC(C)(C)C(=O)Nc1cccc(NC(=O)c2ccccc2Br)c1`, the PPB (Plasma [1]) is reported as 95%, the inhibition [2] is reported as 21% and the Stability (Plasma [3]) is reported as > 99%. The Stability (Plasma [6]) was > 99%.
In the case of `CCCC(=O)Nc1cccc(NC(=O)c2ccccc2C(=O)N(C)C)c1`, the inhibition [2] is reported as 48%.
With `O=C(Nc1cccc(NC(=O)c2ccccc2Br)c1)c1ccccc1` the inhibition [2] was 67%.
With `CCCC(=O)Nc1cccc(NC(=O)c2c(Cl)cccc2Br)c1` the inhibition [2] was > 99% and the IC50 [5] was 2.28 µM.
`CCOC(=O)Nc1cccc(NC(=O)c2ccccc2Br)c1` gave a PPB (Plasma [1]) of 95%, an inhibition [2] of 98% and a Stability (Plasma [3]) of 85%. The PPB (Plasma [4]) was 87%, the IC50 [5] was 2.64 µM and the Stability (Plasma [6]) was 56%.
For `CCCC(=O)Nc1cccc(NC(=O)c2cccnc2)c1`, the inhibition [2] was < 1%.
For `CCCNC(=O)c1coc(NC(=O)c2ccccc2Br)n1`, the inhibition [2] was < 1%.
In the case of `CCCC(=O)Nc1cccc(NC(=O)c2ccc(F)cc2)c1`, the inhibition [2] is reported as 85%.
With `CCCCC(=O)Nc1cccc(NC(=O)c2ccccc2Br)c1` the inhibition [2] was < 1%.
For `CCCC(=O)Nc1cccc(NC(=O)c2cc(Cl)ccc2Br)c1`, the inhibition [2] was 68% and the IC50 [5] was 0.38 µM.
With `CCCC(=O)Nc1cccc(NC(=O)c2ccccc2CC)c1` the inhibition [2] was > 99% and the IC50 [5] was 0.52 µM.
For `CN(C(=O)c1ccccc1Br)c1cccc(NC(=O)C2CCCC2)c1`, the PPB (Plasma [1]) was 95%, the inhibition [2] was < 1% and the Stability (Plasma [3]) was 64%. It also gave a PPB (Plasma [4]) of 90% and a Stability (Plasma [6]) of 40%.
In the case of `CCCNC(=O)c1cccc(NC(=O)c2ccccc2Cl)c1`, the inhibition [2] is reported as 99% and the IC50 [5] is reported as 1.8 µM.
Compound `CCCC(=O)Nc1cccc(NC(=O)c2cccc([N+](=O)[O-])c2)c1` has an inhibition [2] of 55%.
For `O=C(Nc1cccc(N2CCCCC2=O)c1)c1ccccc1Br`, the PPB (Plasma [1]) was 82%, the inhibition [2] was 9% and the Stability (Plasma [3]) was 94%. It also gave a PPB (Plasma [4]) of 72% and a Stability (Plasma [6]) of 82%.
Compound `CCCC(=O)Nc1cccc(NC(=O)c2ccccc2C(F)(F)F)c1` has an inhibition [2] of 99% and an IC50 [5] of 1.29 µM.
For `CCCC(=O)Nc1cccc(NC(=O)c2ccc(C)cc2)c1`, the inhibition [2] was 25%.
`CCCC(=O)Nc1cccc(NC(=O)c2ccc(S(C)(=O)=O)cc2)c1` showed an inhibition [2] of 10%.
`O=C(Nc1cccc(NC(=O)C2CCCC2)c1)c1ccccc1Br` showed an inhibition [2] of 91%, an IC50 [5] of 0.52 µM and a Stability (Plasma [6]) of 26%.
`CCCC(=O)Nc1cccc(NC(=O)c2ccc(OC)cc2)c1` gave an inhibition [2] of 15%.
`CCCC(=O)Nc1cccc(NC(=O)c2ccc(C(F)(F)F)cc2)c1` gave an inhibition [2] of 30%.
With `CCS(=O)(=O)N1CCCc2ccc(NC(=O)c3ccccc3Br)cc21` the PPB (Plasma [1]) was 98%, the inhibition [2] was 26% and the Stability (Plasma [3]) was > 99%. The PPB (Plasma [4]) was 96% and the Stability (Plasma [6]) was 97%.
For `CCCC(=O)Nc1cccc(NC(=O)c2ccccc2OC)c1`, the inhibition [2] was 50%.
For `CCCC(=O)N(C)c1cccc(NC(=O)c2ccccc2Br)c1`, the PPB (Plasma [1]) was 98%, the inhibition [2] was 8% and the Stability (Plasma [3]) was 90%. For the same compound, the PPB (Plasma [4]) was 85% and the Stability (Plasma [6]) was 85%.
For `CCCC(=O)Nc1cccc(NC(=O)c2ccccc2Cl)c1`, the inhibition [2] was > 99% and the IC50 [5] was 1.1 µM.
For `O=C(Nc1cccc(N2CCCS2(=O)=O)c1)c1ccccc1Br`, the inhibition [2] was 8%, the Stability (Plasma [3]) was > 99% and the PPB (Plasma [4]) was 76%. It also gave a Stability (Plasma [6]) of 98%.
Compound `CCCC(=O)Nc1cccc(NC(=O)c2ccccc2C)c1` has an inhibition [2] of 98% and an IC50 [5] of 0.77 µM.
`CCCC(=O)Nc1cccc(NC(=O)c2ccc(Cl)cc2)c1` showed an inhibition [2] of 80%.
For `CCCC(=O)Nc1cccc(NC(=O)c2cc(F)ccc2Br)c1`, the inhibition [2] was > 99% and the IC50 [5] was 0.6 µM.
`CCCC(=O)Nc1cccc(NC(=O)c2ccco2)c1` showed an inhibition [2] of 30%.
In the case of `CCCC(=O)Nc1cccc(NC(=O)c2ccccc2-c2ccccc2)c1`, the inhibition [2] is reported as < 1%.
`CCS(=O)(=O)Nc1cccc(NC(=O)c2ccccc2Br)c1` gave a PPB (Plasma [1]) of 93%, an inhibition [2] of 27% and a Stability (Plasma [3]) of 99%. The PPB (Plasma [4]) was 69% and the Stability (Plasma [6]) was > 99%.
For `CCCC(=O)Nc1cccc(NC(=O)c2ccccc2OC(F)(F)F)c1`, the inhibition [2] was > 99% and the IC50 [5] was 0.71 µM.
With `CCCC(=O)Nc1cccc(NC(=O)c2cccc(-c3ccccc3)c2)c1` the inhibition [2] was 98% and the IC50 [5] was 2.2 µM.
For `CCCCS(=O)(=O)Nc1cccc(NC(=O)c2ccccc2Br)c1`, the inhibition [2] was 31%, the Stability (Plasma [3]) was 97% and the Stability (Plasma [6]) was > 99%.
Compound `CCCC(=O)Nc1ccc(NC(=O)c2ccccc2Br)cc1` has an inhibition [2] of 1%.
In the case of `CCCC(=O)Nc1ccc(Cl)c(NC(=O)c2ccccc2Br)c1`, the inhibition [2] is reported as 35%.
With `Cc1ccccc1C(=O)Nc1cccc(NC(=O)CC(C)C)c1` the PPB (Plasma [1]) was 96%, the inhibition [2] was > 99% and the Stability (Plasma [3]) was > 99%. For the same compound, the PPB (Plasma [4]) was 83%, the IC50 [5] was 1.12 µM and the Stability (Plasma [6]) was 69%.
With `CCCC(=O)Nc1cccc(C(=O)Nc2ccccc2Cl)c1` the inhibition [2] was 67%.
In the case of `CCCC(=O)Nc1cccc(NC(=O)c2cccc(NC(C)=O)c2)c1`, the inhibition [2] is reported as 55%.
Work on `CCCC(=O)Nc1ccc2nc(-c3ccccc3Br)[nH]c2c1` yielded an inhibition [2] of 39%.
Work on `CCCC(=O)Nc1cccc(NC(=O)c2cccc(C)c2)c1` yielded an inhibition [2] of 88%.
Compound `CCCC(=O)Nc1cccc(NC(=O)c2cccc(Oc3ccccc3)c2)c1` has an inhibition [7] of 65%.
`CC(=O)Nc1cccc(NC(=O)c2ccccc2Cl)c1` showed an inhibition [2] of 35%.
In the case of `CCCC(=O)Nc1cccc(N(C)C(=O)c2ccccc2Br)c1`, the PPB (Plasma [1]) is reported as 89%, the inhibition [2] is reported as < 1% and the Stability (Plasma [3]) is reported as 19%. For the same compound, the Stability (Plasma [6]) was < 1%.
`CCCC(=O)Nc1cccc(NC(=O)c2c(C)cccc2C)c1` gave an inhibition [2] of 98% and an IC50 [5] of 3 µM.
With `CCCC(=O)Nc1cccc(NC(=O)c2ccccc2)c1` the inhibition [2] was 64%.
In the case of `CCCC(=O)Nc1cccc(NC(=O)c2cnc3ccccc3c2)c1`, the inhibition [2] is reported as 10%.
Compound `CCCC(=O)Nc1cccc(NC(=O)c2cccc(S(C)(=O)=O)c2)c1` has an inhibition [2] of 25%.
`CCCC(=O)Nc1cccc(NC(=O)c2cccc(C#N)c2)c1` gave an inhibition [2] of 70%.
In the case of `CCCC(=O)Nc1cccc(NC(=O)c2ccccc2S(C)(=O)=O)c1`, the inhibition [2] is reported as 21%.
`CCCC(=O)Nc1cccc(NCc2ccccc2Br)c1` showed an inhibition [2] of 60%, a Stability (Plasma [3]) of 73% and a Stability (Plasma [6]) of 1%.
With `CCCC(=O)Nc1ccnc(NC(=O)c2ccccc2Br)c1` the inhibition [2] was < 1%.
For `CC(C)C(=O)Nc1cccc(NC(=O)c2ccccc2Br)c1`, the inhibition [2] was 88%, the IC50 [5] was 1.41 µM and the Stability (Plasma [6]) was 83%.
`Cc1ccccc1C(=O)Nc1cccc(NC(=O)Cc2ccc(Cl)cc2)c1` showed an inhibition [2] of 40%.
With `CC(C)CNC(=O)c1coc(NC(=O)c2ccccc2Br)n1` the inhibition [2] was < 1%.
With `CCCC(=O)Nc1cccc(NC(=O)c2cccc(Cl)c2)c1` the inhibition [7] was 80%.
For `CC(C)CC(=O)Nc1cccc(NC(=O)c2ccccc2Br)c1`, the PPB (Plasma [1]) was 93%, the inhibition [2] was > 99% and the Stability (Plasma [3]) was 90%. It also gave a PPB (Plasma [4]) of 87%, an IC50 [5] of 0.29 µM and a Stability (Plasma [6]) of 65%. It also gave a solubility [8] of 20 µM (≈ 7.51 µg/mL).
For `CCC(=O)Nc1cccc(NC(=O)c2ccccc2C)c1C`, the inhibition [2] was 5%.
Compound `CCCC(=O)Nc1cccc(NC(=O)c2ccccc2F)c1` has an inhibition [2] of 99% and an IC50 [5] of 0.97 µM.
